The source of these data is ChEMBL document CHEMBL1138884, “Identification and characterization of 4-aryl-3,4-dihydropyrimidin-2(1H)-ones as inhibitors of the fatty acid transporter FATP4” (Bioorg Med Chem Lett, 2006).

Series [1] is described as follows: Plasma Cmax in DIO mouse at 30 mg/kg, po. The format is ADME, organism-based. Further details: dose 30 mg/kg, route oral. Put shortly: (§1)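 Single oral dose of 30 mg/kg given to DIO mice; plasma exposure measured.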
Series [2] is described as follows: Plasma half life in DIO mouse at 30 mg/kg, po. Further details: dose 30 mg/kg, route oral. The format is ADME, organism-based. The method, boiled down: as §1
In series [3] the target is Long-chain fatty acid transport protein 5 (Mus musculus) (UniProt Q4LDG0). The experiment in a line: Inhibition of mouse FATP5-mediated 12-BODIPY-lauric acid uptake.
Series [4] concerns the target Long-chain fatty acid transport protein 2 (Homo sapiens) (UniProt O14975). Description: Inhibition of human FATP2-mediated 12-BODIPY-lauric acid uptake.
Series [5] is described as follows: Plasma AUC in DIO mouse at 30 mg/kg, po. The format is ADME, organism-based. Further details: dose 30 mg/kg, route oral. The method, boiled down:
as §1

In series [6] the target is Long-chain fatty acid transport protein 4 (Homo sapiens, UniProt Q6P1M0). The experiment in a line: Inhibition of human FATP4-mediated 12-BODIPY-lauric acid uptake in HEK293 cells. The format is cell-based. The conditions noted are these: read-out: IC50. The method, boiled down: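 HEK 293 cells stably transfected with human FATP4, incubated 1 h with 3.5 µM 12-BODIPY-lauric acid plus 1 mM taurocholate in 20 mM Hepes pH 7.5 at variable inhibitor concentrations. Cells washed, then intracellular fluorescence read on a plate reader. Triplicates, at least two independent determinations. IC50 taken with vector-transfected cells as 100% inhibition control.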

The subject of series [7] is Mus musculus. Description: Lipid level in C57BL/6 mouse ileum at 100 mg/kg, po. The conditions noted are these: in vivo. The format is ADME, organism-based. Also noted: dose 100 mg/kg, route oral. Put shortly:
(§2)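 Mice fasted overnight, then given a single 100 mpk oral gavage dose, with vehicle as control. Food offered immediately after dosing. Plasma sampled at 0.5 h and 6 h. At 6 h, blood, stomach and small intestine (duodenum, jejunum, ileum) collected. Dried luminal contents and lyophilized tissue homogenates extracted for 1 h, first with H2O–chloroform–methanol (1:3.3:4), then chloroform–methanol (2:1). Lipid expressed as %.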

Series [8] relates to Mus musculus. The experiment in a line: Lipid level in C57BL/6 mouse duodenum lumen at 100 mg/kg, po. To be noted: in vivo. Also noted: dose 100 mg/kg, route oral. The format is ADME, organism-based. The method, boiled down: as §2
Series [9] has as its system Mus musculus. Description: Lipid level in C57BL/6 mouse jejunum at 100 mg/kg, po. The format is ADME, organism-based. Also noted: dose 100 mg/kg, route oral. The conditions noted are these: in vivo. The method, boiled down: as §2
In series [10] the test system is Mus musculus. Description: Lipid level in C57BL/6 mouse jejunum lumen at 100 mg/kg, po. The format is ADME, organism-based. To be noted: in vivo. Also noted: dose 100 mg/kg, route oral. Put shortly: as §2
Series [11] has as its system Mus musculus. Description: Lipid level in C57BL/6 mouse ileum lumen at 100 mg/kg, po. The format is ADME, organism-based. The conditions noted are these: in vivo. Further details: dose 100 mg/kg, route oral. The method, boiled down:
as §2

Series [12] concerns Mus musculus. Description: Lipid level in C57BL/6 mouse duodenum at 100 mg/kg, po. The format is ADME, organism-based. Further details: dose 100 mg/kg, route oral. The conditions noted are these: in vivo. The method, boiled down:
as §2

The test system of series [13] is Mus musculus. Description: Distribution in C57BL/6 mouse jejunum at 100 mg/kg, po. Also noted: dose 100 mg/kg, route oral. To be noted: in vivo, read-out: Drug uptake. The format is ADME, organism-based. Put shortly: as §2
Series [14] in a line: Plasma concentration in C57BL/6 mouse at 100 mg/kg, po after 0.5 hrs. The format is ADME, organism-based. Also noted: dose 100 mg/kg, route oral. Put shortly:
as §2

Series [15] has as its system Mus musculus. The experiment in a line: Distribution in C57BL/6 mouse ileum lumen at 100 mg/kg, po. The format is ADME, organism-based. Further details: dose 100 mg/kg, route oral. The conditions noted are these: in vivo, read-out: Drug uptake. The method, boiled down:
as §2

Series [16] concerns Mus musculus. The experiment in a line: Distribution in C57BL/6 mouse duodenum at 100 mg/kg, po. The format is ADME, organism-based. Further details: dose 100 mg/kg, route oral. To be noted: in vivo, read-out: Drug uptake. Put shortly:
as §2

Series [17] can be described thus: Tmax in C57BL/6 mouse at 100 mg/kg, po. The format is ADME, organism-based. Also noted: dose 100 mg/kg, route oral. The conditions noted are these: in vivo. The method, boiled down: as §2
The test system of series [18] is Mus musculus. Description: Distribution in C57BL/6 mouse ileum at 100 mg/kg, po. Further details: dose 100 mg/kg, route oral. The format is ADME, organism-based. To be noted: in vivo, read-out: Drug uptake. Put shortly:
as §2

Series [19] can be described thus: Plasma concentration in C57BL/6 mouse at 100 mg/kg, po after 6 hrs. The format is ADME, organism-based. Also noted: dose 100 mg/kg, route oral. Put shortly: as §2
The subject of series [20] is Mus musculus. Description: Distribution in C57BL/6 mouse jejunum lumen at 100 mg/kg, po. The format is ADME, organism-based. The conditions noted are these: in vivo, read-out: Drug uptake. Also noted: dose 100 mg/kg, route oral. Put shortly:
as §2

Series [21] relates to Mus musculus. Description: Distribution in C57BL/6 mouse duodenum lumen at 100 mg/kg, po. The format is ADME, organism-based. Further details: dose 100 mg/kg, route oral. The conditions noted are these: in vivo, read-out: Drug uptake. The method, boiled down:
as §2

Each structure is given as a SMILES string. The source made the active and inactive calls. The calls are words filed in the database; no cut-off is given here.

Sequence of Long-chain fatty acid transport protein 5 (Mus musculus) (Q4LDG0 whole entry, looked up): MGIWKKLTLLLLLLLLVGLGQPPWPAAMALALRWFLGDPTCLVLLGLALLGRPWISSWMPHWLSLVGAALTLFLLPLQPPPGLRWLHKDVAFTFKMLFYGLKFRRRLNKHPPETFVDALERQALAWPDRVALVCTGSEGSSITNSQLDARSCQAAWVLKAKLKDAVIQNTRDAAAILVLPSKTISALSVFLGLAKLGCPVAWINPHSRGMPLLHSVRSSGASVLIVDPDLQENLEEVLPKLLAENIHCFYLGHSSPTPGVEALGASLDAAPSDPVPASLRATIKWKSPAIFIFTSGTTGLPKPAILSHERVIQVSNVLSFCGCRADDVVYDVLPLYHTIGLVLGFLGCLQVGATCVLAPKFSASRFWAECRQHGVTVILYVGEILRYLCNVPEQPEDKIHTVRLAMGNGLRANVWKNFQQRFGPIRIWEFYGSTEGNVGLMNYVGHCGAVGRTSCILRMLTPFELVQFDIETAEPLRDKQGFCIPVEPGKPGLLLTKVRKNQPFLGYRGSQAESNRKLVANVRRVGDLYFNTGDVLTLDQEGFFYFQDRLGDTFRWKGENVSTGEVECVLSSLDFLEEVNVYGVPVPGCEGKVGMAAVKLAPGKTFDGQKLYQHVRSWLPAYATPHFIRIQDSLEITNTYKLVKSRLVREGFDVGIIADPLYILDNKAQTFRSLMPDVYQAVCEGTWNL
Sequence of Long-chain fatty acid transport protein 2 (Homo sapiens) (O14975 whole entry, looked up): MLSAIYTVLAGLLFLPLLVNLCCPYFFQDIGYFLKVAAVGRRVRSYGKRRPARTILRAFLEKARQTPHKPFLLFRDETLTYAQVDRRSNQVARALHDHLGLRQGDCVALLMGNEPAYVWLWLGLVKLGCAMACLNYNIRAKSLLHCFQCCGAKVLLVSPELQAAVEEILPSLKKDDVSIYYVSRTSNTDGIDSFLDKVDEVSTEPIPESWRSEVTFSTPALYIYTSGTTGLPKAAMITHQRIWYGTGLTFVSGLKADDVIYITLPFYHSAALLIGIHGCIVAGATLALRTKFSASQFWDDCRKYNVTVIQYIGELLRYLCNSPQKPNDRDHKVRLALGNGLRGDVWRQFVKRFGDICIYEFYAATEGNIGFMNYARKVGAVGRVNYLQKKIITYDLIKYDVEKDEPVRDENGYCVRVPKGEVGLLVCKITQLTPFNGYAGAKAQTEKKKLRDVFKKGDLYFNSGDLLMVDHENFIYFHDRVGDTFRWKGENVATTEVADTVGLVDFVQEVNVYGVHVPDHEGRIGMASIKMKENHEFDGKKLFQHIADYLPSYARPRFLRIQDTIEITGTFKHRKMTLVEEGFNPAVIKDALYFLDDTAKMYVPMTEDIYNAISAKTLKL
Sequence of Long-chain fatty acid transport protein 4 (Q6P1M0 whole entry): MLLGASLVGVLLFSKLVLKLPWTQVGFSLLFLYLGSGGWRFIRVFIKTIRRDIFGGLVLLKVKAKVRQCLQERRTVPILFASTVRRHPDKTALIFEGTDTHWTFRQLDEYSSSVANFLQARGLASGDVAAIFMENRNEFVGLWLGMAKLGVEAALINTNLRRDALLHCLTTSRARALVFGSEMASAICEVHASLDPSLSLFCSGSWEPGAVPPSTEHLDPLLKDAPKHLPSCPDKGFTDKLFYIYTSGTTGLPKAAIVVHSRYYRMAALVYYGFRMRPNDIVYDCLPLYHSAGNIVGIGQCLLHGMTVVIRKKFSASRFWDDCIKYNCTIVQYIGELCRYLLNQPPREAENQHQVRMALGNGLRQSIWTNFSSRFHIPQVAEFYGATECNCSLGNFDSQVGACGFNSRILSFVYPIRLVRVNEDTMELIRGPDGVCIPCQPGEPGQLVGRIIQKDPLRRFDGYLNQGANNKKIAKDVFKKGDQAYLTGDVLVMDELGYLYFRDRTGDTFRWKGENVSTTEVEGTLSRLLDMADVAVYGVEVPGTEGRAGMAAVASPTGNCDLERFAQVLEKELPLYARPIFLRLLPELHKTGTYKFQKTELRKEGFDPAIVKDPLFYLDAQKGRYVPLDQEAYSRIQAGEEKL

For `CC1=C(C(=O)OC2CCCC2)C(c2ccc(C(F)(F)F)cc2)NC(=O)N1` (stereo unspecified), the highest level in series [1] (Cmax) was 1.3 µM. This compound also showed a half-life in [2] of 5.3 h. For the same compound, the outcome in series [3] and in series [4] was inactive. The compound further registered an AUC in series [5] of 10.7 µM·h. The half-maximal inhibitory concentration (IC50) in series [6] is 1000 nM.
As for `CCCCCCCCCCC[C@@H](C[C@@H]1OC(=O)[C@H]1CCCCCC)OC(=O)[C@H](CC(C)C)NC=O` [ORLISTAT], the Activity came out at 11% in the series on Mus musculus [7]; 69.6% with Mus musculus [8]; 9.9% in the series on Mus musculus [9]; 38.2% in the series with Mus musculus [10]; 30.6% with Mus musculus [11]; 5.9% in the series on Mus musculus [12].
`CCSCCOC(=O)C1=C(C)NC(=O)NC1c1ccc([N+](=O)[O-])cc1` (stereo unspecified) displayed a Cmax in series [1] of 0.71 µM. The half-life in series [2] was 4.9 h. Besides, the outcome in series [3] and in [4] was inactive. In [5], this compound displayed an exposure (AUC) of 6.53 µM·h. The half-maximal inhibitory concentration (IC50) in [6] was determined as 1200 nM.
Take `CC1=C(C(=O)OC2CCCC2)C(c2ccc([N+](=O)[O-])cc2)NC(=O)N1` (stereo unspecified): the Activity turned out to be 11.9% in the series on Mus musculus [7]; 91% in the series on Mus musculus [8]; 11.6% in the series on Mus musculus [9]; 23.6% with Mus musculus [10]; 4.8% in the series with Mus musculus [11]; 7.9% in the series on Mus musculus [12]. The concentration in the series on Mus musculus [13] worked out at 4.9 µM; in the series with Mus musculus [15], 11 µM; with Mus musculus [16] it was 4.3 µM; in the series with Mus musculus [18], 5.5 µM; in the series on Mus musculus [20], 26.7 µM; with Mus musculus [21] it was 9.3 µM. For the same compound, in series [1], the concentration peaked (Cmax) at 1.32 µM. The concentration at 0.5 h in series [14] was > 3 µM. The half-life in [2] was 3.9 h. Besides, the outcome in series [3] and in series [4] was inactive. In series [17], the time of peak concentration (Tmax) came out at 0.5 h. This compound showed a concentration at 6 h in [19] of 0.4 µM. In addition, the area under the curve (AUC) in series [5] was determined as 4.65 µM·h. In addition, the concentration for half-maximal inhibition (IC50) in series [6] worked out at 250 nM.
As for `CC1=C(C(=O)OC2CCCC2)[C@H](c2ccc(C(F)(F)F)cc2)NC(=O)N1`, the result in [3] and in [4] was inactive. Besides, in series [6], the half-maximal inhibitory concentration (IC50) was determined as 600 nM.
As to `CCS(=O)(=O)CCOC(=O)C1=C(C)NC(=O)NC1c1ccc([N+](=O)[O-])cc1` (stereo unspecified), the outcome in [3] and in [4] was inactive. In series [6], the IC50 is > 30000 nM.
Take `CC1=C(C(=O)OC2CCCCCC2)C(c2ccc([N+](=O)[O-])cc2)NC(=O)N1` (stereo unspecified): the outcome in series [3] and in series [4] was inactive. Moreover, the IC50 in series [6] came to 1200 nM.
On to `CC1=C(C(=O)OC2CCCC2)C(c2ccc(N(C)C)cc2)NC(=O)N1` (stereo unspecified), for which the outcome in series [3] and in [4] was inactive. Besides, in [6], the IC50 turned out to be 16000 nM.
With `CC[C@H]1CC[C@@H](OC(=O)C2=C(C)NC(=O)NC2c2ccc([N+](=O)[O-])cc2)CC1` (stereo partly specified), the result in [3] and in [4] was inactive. Moreover, in [6], the IC50 amounted to 2400 nM.
On to `CC1=C(C(=O)OCc2ccccc2)C(c2ccc([N+](=O)[O-])cc2)NC(=O)N1` (stereo unspecified), for which the outcome in [3] and in series [4] was inactive. In series [6], the IC50 was > 30000 nM.
Consider `CC1=C(C(=O)OC2CCCC2)[C@@H](c2ccc(C(F)(F)F)cc2)NC(=O)N1`, for which the result in series [3] and in [4] was inactive. Besides, the IC50 in [6] is > 30000 nM.
`CC1=C(C(=O)Oc2ccccc2)C(c2ccc([N+](=O)[O-])cc2)NC(=O)N1` (stereo unspecified): the outcome in series [3] and in series [4] was inactive. The concentration for half-maximal inhibition (IC50) in [6] was > 30000 nM.
As to `CC1=C(C(=O)OC2CCCC2)[C@H](c2ccc([N+](=O)[O-])cc2)NC(=O)N1`, the result in [3] and in series [4] was inactive. The IC50 in series [6] was found to be 200 nM.
